Where two headings read alike, the source gives them in different places.
Columns and labels:
male ICR-CD1 mice [1] = assay: Hot plate assay; type: in vivo, mouse; settings: 15 min
Procedure, shortened: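 Male ICR-CD1 mice, 8 weeks old (n = 6–15/group), received compound i.c.v. (10 µl, 100 µg/mouse) under isoflurane, alone or with MERF (50 µg/mouse). Mice were placed on a glass platform preheated to 55 °C. Latency to shake, lick or lift the hind paw, or to jump, was timed at set points, with a 60 s cut-off. Results are %MPE = (Test−Baseline)/(60−Baseline) × 100.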

male ICR-CD1 mice [2] = assay: Tail-flick assay; type: in vivo, mouse; settings: for %MPE (group mean): 15 min
Procedure, shortened: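 Radiant-heat tail-flick in 8-week male ICR-CD1 mice (n = 6–15/group). Beam was calibrated to a 2–4 s baseline, tail tip placed 20–30 mm from the source, cut-off 10 s. Compound was given i.c.v. under isoflurane at 100 µg/mouse (also 75 µg/mouse), alone or with MERF (50 µg/mouse). […] Results are %MPE relative to pre-treatment baseline.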

male ICR-CD1 mice [3] = assay: Acetic acid induced writhing test; type: in vivo, mouse; settings: for effect of naloxone on analgesia of systemic (i.p.) compound: naloxone 5 mg/kg s.c.
male ICR-CD1 mice [4] = assay: Formalin induced paw licking/lifting test; type: in vivo, mouse; settings: 2% formalin
mouse ACE (mACE) [5] = molecular target: T1, mouse ACE (mACE) (Mus musculus, UniProt P09470); assay: Fluorescence-based ACE enzymatic assay with Mca-[…]; type: biochemical
T1 sequence (P09470 35-1312): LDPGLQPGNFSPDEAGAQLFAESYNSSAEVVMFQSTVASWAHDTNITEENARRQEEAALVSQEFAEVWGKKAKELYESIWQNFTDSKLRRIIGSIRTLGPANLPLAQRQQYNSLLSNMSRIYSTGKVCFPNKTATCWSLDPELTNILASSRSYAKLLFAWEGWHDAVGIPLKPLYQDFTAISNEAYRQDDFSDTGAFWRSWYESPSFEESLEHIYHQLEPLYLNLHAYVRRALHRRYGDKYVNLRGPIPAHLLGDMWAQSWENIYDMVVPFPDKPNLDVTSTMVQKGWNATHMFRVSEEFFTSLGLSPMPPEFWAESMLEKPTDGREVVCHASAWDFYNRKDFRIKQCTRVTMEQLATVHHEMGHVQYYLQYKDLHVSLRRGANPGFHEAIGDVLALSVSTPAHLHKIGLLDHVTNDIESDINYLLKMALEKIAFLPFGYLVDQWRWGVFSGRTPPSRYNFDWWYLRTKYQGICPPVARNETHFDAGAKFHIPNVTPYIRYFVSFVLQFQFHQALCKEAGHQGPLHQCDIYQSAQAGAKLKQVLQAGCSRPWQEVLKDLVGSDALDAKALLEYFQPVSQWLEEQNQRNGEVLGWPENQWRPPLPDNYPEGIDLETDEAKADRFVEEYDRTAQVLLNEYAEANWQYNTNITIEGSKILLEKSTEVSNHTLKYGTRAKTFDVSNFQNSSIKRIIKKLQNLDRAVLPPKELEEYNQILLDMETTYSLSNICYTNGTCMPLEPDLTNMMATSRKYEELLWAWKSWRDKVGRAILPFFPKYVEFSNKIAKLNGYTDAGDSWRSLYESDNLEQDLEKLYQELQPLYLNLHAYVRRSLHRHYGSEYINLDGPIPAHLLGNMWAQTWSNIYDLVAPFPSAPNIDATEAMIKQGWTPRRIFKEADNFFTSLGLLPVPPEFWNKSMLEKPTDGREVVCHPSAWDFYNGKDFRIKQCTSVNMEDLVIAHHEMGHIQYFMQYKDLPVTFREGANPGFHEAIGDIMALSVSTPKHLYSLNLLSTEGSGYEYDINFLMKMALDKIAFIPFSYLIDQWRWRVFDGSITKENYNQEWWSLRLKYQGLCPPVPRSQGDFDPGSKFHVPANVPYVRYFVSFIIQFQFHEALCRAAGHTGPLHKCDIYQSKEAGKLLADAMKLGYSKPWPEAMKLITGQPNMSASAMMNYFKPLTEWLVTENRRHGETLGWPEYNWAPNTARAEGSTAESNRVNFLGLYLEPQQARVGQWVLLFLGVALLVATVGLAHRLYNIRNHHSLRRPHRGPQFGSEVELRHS

C-domain of mACE = molecular target: T2, C-domain of mACE (Mus musculus, UniProt P09470); assay: ACE C-domain specific enzymatic assay with Abz-LFK; type: biochemical
T2 sequence (P09470 35-1312): T1 sequence (P09470 35-1312)

N-domain of mACE = molecular target: T3, N-domain of mACE (Mus musculus, UniProt P09470); assay: ACE N-domain specific enzymatic assay with Abz-SDK; type: biochemical
T3 sequence (P09470 35-1312): T1 sequence (P09470 35-1312)

[6] = system: extracellular MERF, Met-enkephalin and Leu-enkephalin levels; type: cell-based, mouse; settings: thiorphan 10 μM, raloxifene 500 μM
mouse ACE (mACE) [7] = molecular target: T1, mouse ACE (mACE); assay: Secondary LC-MS/MS ACE inhibition assay; type: biochemical
[8] = compound 100 μg/mouse + MERF i.c.v.
[9] = compound 100 μg/mouse i.c.v. alone
[10] = compound 100 μg/mouse + MERF 50 μg/mouse i.c.v.
[11] = 100 µg/animal i.c.v., 1% acetic acid i.p., 30 min
[12] = 100 µg/animal i.c.v. + naloxone 5 mg/kg s.c.
[13] = 100 µg/animal i.c.v., late phase

Compound: C[C@H](CS)C(=O)N1CCC[C@H]1C(=O)O [Captopril, captopril]
- %MPE (group mean) (male ICR-CD1 mice [1]; [8]): 51.30%
- %MPE (group mean) (male ICR-CD1 mice [1]; [9]): 10.32%
- %MPE (group mean) (male ICR-CD1 mice [2]; [10]): 68.31%
- %MPE (group mean) (male ICR-CD1 mice [2]; [9]): 21.68%
- writhings (group mean) (male ICR-CD1 mice [3]; [11]): 48
- writhings (group mean) (male ICR-CD1 mice [3]; 50 mg/kg i.p., 1% acetic acid): 57.66
- effect of naloxone on analgesia of systemic (i.p.) compound (male ICR-CD1 mice [3]): reversed by systemic naloxone
- paw licking/lifting duration, Phase I (male ICR-CD1 mice [4]; [12]): 73.5 s
- paw licking/lifting duration, Phase II (male ICR-CD1 mice [4]; [12]): 16.25 s
- paw licking/lifting duration, Phase I (male ICR-CD1 mice [4]; 100 µg/animal i.c.v., 0–5 min): 16.5 s
- paw licking/lifting duration, Phase II (male ICR-CD1 mice [4]; [13]): 15 s

Compound: O=C(c1ccc(OCCN2CCCCC2)cc1)c1c(-c2ccc(O)cc2)sc2cc(O)ccc12 [Raloxifene, raloxifene]
- IC50 (mouse ACE (mACE) [5]): 102 ± 13.2 µM
- %MPE (group mean) (male ICR-CD1 mice [1]; [8]): 25.89%
- %MPE (group mean) (male ICR-CD1 mice [1]; [9]): 5.52%
- IC50 (C-domain of mACE): 140 µM
- Ki (C-domain of mACE): 30 µM
- Ki (N-domain of mACE): 180 µM
- IC50 (N-domain of mACE; read-out: IC50 N-domain, 40 µM Abz-SDK(Dnp)P-OH, 35 nM mACE): 320 µM
- %MPE (group mean) (male ICR-CD1 mice [2]; [10]): 34.28%
- %MPE (group mean) (male ICR-CD1 mice [2]; [9]): 13.33%
- writhings (group mean) (male ICR-CD1 mice [3]; 100 µg/animal i.c.v. + naloxone 5 mg/kg s.c., 1% acetic acid): 78.75
- writhings (group mean) (male ICR-CD1 mice [3]; [11]): 51.8
- effect of naloxone on analgesia of systemic (i.p.) compound (male ICR-CD1 mice [3]): naloxone failed to reverse the analgesic effect
- paw licking/lifting duration, Phase I (male ICR-CD1 mice [4]; [12]): 69.75 s
- paw licking/lifting duration, Phase II (male ICR-CD1 mice [4]; [12]): 9.25 s
- paw licking/lifting duration, Phase I (male ICR-CD1 mice [4]; 100 µg/animal i.c.v., 0–5 min): 10 s
- paw licking/lifting duration, Phase II (male ICR-CD1 mice [4]; [13]): 2 s

Compound: O=C(O)CNC(=O)C(CS)Cc1ccccc1 (stereo not shown) [Thiorphan, thiorphan]
- effect on Met- and Leu-enkephalin levels [6]: affected the levels of Met- and Leu-enkephalins
- IC50 (mouse ACE (mACE) [5]): 2.36 ± 0.42 µM
- %MPE (group mean) (male ICR-CD1 mice [1]; [8]): 36.48%
- %MPE (group mean) (male ICR-CD1 mice [1]; [9]): 13.83%
- IC50 (mouse ACE (mACE) [7]): 3.51 ± 0.37 µM
- IC50 (C-domain of mACE): 0.77 ± 0.046 µM
- Ki (C-domain of mACE): 0.17 ± 0.01 µM
- C/N selectivity factor (C-domain of mACE; N-domain versus C-domain): 4.2
- IC50 (N-domain of mACE): 1.3 ± 0.08 µM
- Ki (N-domain of mACE): 0.71 ± 0.045 µM
- %MPE (group mean) (male ICR-CD1 mice [2]; [10]): 40.32%
- %MPE (group mean) (male ICR-CD1 mice [2]; [9]): 22.45%

Compound: C=CCN1CC[C@]23c4c5ccc(O)c4O[C@H]2C(=O)CC[C@@]3(O)[C@H]1C5 [Naloxone, naloxone]
- analgesia of naloxone itself (male ICR-CD1 mice [2]; 5 mg/kg s.c.): unable to induce analgesia

Compound: O=C(O)c1nn(Cc2ccc(Cl)cc2Cl)c2ccccc12 [Lonidamine, lonidamine]
- confirmation of HTS findings in dose-response studies (mouse ACE (mACE) [5]): did not confirm the HTS findings

Compound: Met-enkephalin-Arg-Phe [MERF]
- %MPE (group mean) (male ICR-CD1 mice [2]; MERF 50 μg/mouse i.c.v. alone): 6.27%

Compound: Cl.O=C(O)C1CCCN(CCC=C(c2ccccc2)c2ccccc2)C1 (stereo not shown) [SKF 89976A hydrochloride]
- confirmation of HTS findings in dose-response studies (mouse ACE (mACE) [5]): did not confirm the HTS findings

Reference: paper PMC12521504 (Communications Biology, 2025)
